ChEMBL document CHEMBL1148220, “Antineoplastic agents. 529. Isolation and structure of nootkastatins 1 and 2 from the Alaskan yellow cedar Chamaecyparis nootkatensis” (2004)
Values after ≈ are worked out from the molar mass of the structure shown. Active and inactive are the calls of the source. No cut-off for these calls is given here.

How the values were obtained:
Streptococcus pneumoniae [1] = assay: Antimicrobial activity against Streptococcus pneumoniae ATCC 6303 after 24 hrs by broth microdilution assay; format: functional; conditions: ATCC 6303, 24 h
Outline: (§1)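 Bacterial MICs were determined by NCCLS broth microdilution. Compounds were dissolved in a small volume of sterile DMSO and diluted in the appropriate medium just before testing. MIC was the lowest concentration giving no visible growth (optically clear). Assays were repeated on separate days.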

Enterococcus faecalis [2] = assay: Antimicrobial activity against Enterococcus faecalis ATCC 29212 after 24 hrs by broth microdilution assay; format: functional; conditions: ATCC 29212, 24 h; outline: as §1
Nakaseomyces glabratus = assay: Antimicrobial activity against Candida glabrata after 48 hrs by broth microdilution assay in presence of 25% human serum; format: functional
Outline: (§2)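 For yeasts, NCCLS broth microdilution was run in medium supplemented with 25% heat-inactivated, filter-sterilized normal human serum. Compounds were reconstituted in sterile DMSO and diluted in medium just before the assay. MIC was the lowest concentration giving optically clear wells.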

Micrococcus luteus [3] = assay: Antimicrobial activity against Micrococcus luteus Presque Isle 456 after 24 hrs by broth microdilution assay in presence of 25% human serum; format: functional
Outline: (§3)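 Bacteria were tested by NCCLS broth microdilution in medium containing 25% heat-inactivated, filter-sterilized normal human serum. Compounds were dissolved in sterile DMSO and diluted in medium immediately before use. MIC was the lowest concentration with no visible growth (optically clear). Assays were repeated on separate days.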

P388 = assay: Cytotoxicity against mouse P388 cells; format: functional; conditions: read-out: ED50 (the source's name)
Cryptococcus neoformans [4] = assay: Antimicrobial activity against Cryptococcus neoformans ATCC 90122 after 24 hrs by broth microdilution assay in presence of 25% human serum; format: functional; conditions: ATCC 90112, 24 h, in the assay text read “ATCC 90112” for “ATCC 90122”; outline: as §2
Enterococcus faecium = assay: Antimicrobial activity against vancomycin-resistant Enterococcus faecium after 24 hrs by broth microdilution assay in presence of 25% human serum; format: functional
Outline: (§4)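 Bacterial NCCLS broth microdilution run in medium with 25% heat-inactivated, filter-sterilized normal human serum. Compounds were taken up in sterile DMSO and diluted in medium immediately before use. MIC was the lowest concentration with no visible growth (optically clear). Assays were repeated on separate days.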

Enterococcus faecalis [5] = assay: Antimicrobial activity against Enterococcus faecalis ATCC 29212 after 24 hrs by broth microdilution assay in presence of 25% human serum; format: functional; conditions: ATCC 29212, 24 h; outline: as §3
Cryptococcus neoformans [6] = assay: Antimicrobial activity against Cryptococcus neoformans ATCC 90122 after 24 hrs by broth microdilution assay; format: functional; conditions: ATCC 90112, 24 h, in the assay text read “ATCC 90112” for “ATCC 90122”
Outline: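 Yeasts were tested by NCCLS broth microdilution. Compounds were dissolved in a small volume of sterile DMSO and diluted in the appropriate medium immediately before testing. MIC was the lowest concentration inhibiting all visible growth (optically clear). Assays were repeated on separate days.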

DU-145 = assay: Cytotoxicity against human DU145 cells after 48 hrs by SRB assay; format: functional; conditions: DU-145, 48 h
Candida albicans [7] = assay: Antimicrobial activity against Candida albicans ATCC 90028 at 64 ug/mL after 48 hrs by broth microdilution assay; format: functional, organism-based
Neisseria gonorrhoeae [8] = assay: Antimicrobial activity against Neisseria gonorrhoeae ATCC 49226 after 24 hrs by broth microdilution assay in presence of 25% human serum; format: functional; conditions: ATCC 49226, 24 h; outline: as §3
KM-20L2 = assay: Cytotoxicity against human KM20L2 cells after 48 hrs by SRB assay; format: functional; conditions: KM-20L2, 48 h
Escherichia coli [9] = assay: Antimicrobial activity against Escherichia coli ATCC 25922 at 64 ug/mL after 24 hrs by broth microdilution assay; format: functional, organism-based
Candida albicans [10] = assay: Antimicrobial activity against Candida albicans ATCC 90028 after 48 hrs by broth microdilution assay in presence of 25% human serum; format: functional; conditions: ATCC 90028, 48 h; outline: as §2
[11] = test system: Staphylococcus epidermidis; assay: Antimicrobial activity against Staphylococcus epidermidis ATCC 49461 after 24 hrs by broth microdilution assay in presence of 25% human serum; format: functional; conditions: ATCC 49461, 24 h; outline: as §3
SF-268 = assay: Cytotoxicity against human SF268 cells after 48 hrs by SRB assay; format: functional; conditions: SF-268, 48 h
Enterobacter cloacae [12] = assay: Antimicrobial activity against Enterobacter cloacae ATCC 13047 after 24 hrs by broth microdilution assay in presence of 25% human serum; format: functional; conditions: ATCC 13047, 24 h; outline: as §3
Micrococcus luteus [13] = assay: Antimicrobial activity against Micrococcus luteus Presque Isle 456 after 24 hrs by broth microdilution assay; format: functional; outline: as §1
Rhodococcus sp. = assay: Antimicrobial activity against Rhodococcus sp. after 24 hrs by broth microdilution assay in presence of 25% human serum; format: functional; conditions: Rhodococcus sp. (in: high G+C Gram-positive bacteria); outline: as §3
BXPC-3 = assay: Cytotoxicity against human BxPC3 cells after 48 hrs by SRB assay; format: functional; conditions: BXPC-3, 48 h
Cryptococcus neoformans [14] = assay: Antimicrobial activity against fluconazole-resistant Cryptococcus neoformans after 48 hrs by broth microdilution assay in presence of 25% human serum; format: functional
MCF7 = assay: Cytotoxicity against human MCF7 cells after 48 hrs by SRB assay; format: functional; conditions: MCF7, 48 h
[15] = test system: Stenotrophomonas maltophilia; assay: Antimicrobial activity against Stenotrophomonas maltophilia ATCC 13637 after 24 hrs by broth microdilution assay in presence of 25% human serum; format: functional; conditions: ATCC 13637, 24 h; outline: as §3
Enterobacter cloacae [16] = assay: Antimicrobial activity against Enterobacter cloacae ATCC 13047 at 64 ug/mL after 24 hrs by broth microdilution assay; format: functional, organism-based
Streptococcus pyogenes = assay: Antimicrobial activity against penicillin-resistant Streptococcus pyogenes after 24 hrs by broth microdilution assay in presence of 25% human serum; format: functional; outline: as §4
Streptococcus pneumoniae [17] = assay: Antimicrobial activity against penicillin-resistant Streptococcus pneumoniae after 24 hrs by broth microdilution assay in presence of 25% human serum; format: functional; outline: as §4
[18] = test system: Stenotrophomonas maltophilia; assay: Antimicrobial activity against Stenotrophomonas maltophilia ATCC 13637 at 64 ug/mL after 24 hrs by broth microdilution assay; format: functional, organism-based
NCI-H460 = assay: Cytotoxicity against human NCI-H460 cells after 48 hrs by SRB assay; format: functional; conditions: NCI-H460, 48 h
Streptococcus pneumoniae [19] = assay: Antimicrobial activity against Streptococcus pneumoniae ATCC 6303 after 24 hrs by broth microdilution assay in presence of 25% human serum; format: functional; conditions: ATCC 6303, 24 h; outline: as §3
Staphylococcus aureus [20] = assay: Antimicrobial activity against methicillin-resistant Staphylococcus aureus after 24 hrs by broth microdilution assay in presence of 25% human serum; format: functional; outline: as §4
Escherichia coli [21] = assay: Antimicrobial activity against Escherichia coli ATCC 25922 after 24 hrs by broth microdilution assay in presence of 25% human serum; format: functional; conditions: ATCC 25922, 24 h; outline: as §3
Staphylococcus aureus [22] = assay: Antimicrobial activity against Staphylococcus aureus ATCC 29213 after 24 hrs by broth microdilution assay; format: functional; conditions: ATCC 29213, 24 h; outline: as §1
Neisseria gonorrhoeae [23] = assay: Antimicrobial activity against Neisseria gonorrhoeae ATCC 49226 at 64 ug/mL after 24 hrs by broth microdilution assay; format: functional; conditions: ATCC 49226, 24 h
Staphylococcus aureus [24] = assay: Antimicrobial activity against Staphylococcus aureus ATCC 29213 after 24 hrs by broth microdilution assay in presence of 25% human serum; format: functional; conditions: ATCC 29213, 24 h; outline: as §3

| Structure (SMILES) | MBC (Streptococcus pneumoniae [1]) | MIC (Streptococcus pneumoniae [1]) | MBC (Enterococcus faecalis [2]) | MIC (Enterococcus faecalis [2]) | MIC (Nakaseomyces glabratus) | EC50 (P388) | MIC (Cryptococcus neoformans [6]) | GI50 (DU-145) | Activity (Candida albicans [7]) | GI50 (KM-20L2) | Activity (Escherichia coli [9]) | GI50 (SF-268) | MIC (Micrococcus luteus [13]) | GI50 (BXPC-3) | GI50 (MCF7) | Activity (Enterobacter cloacae [16]) | Activity [18] | GI50 (NCI-H460) | MIC (Staphylococcus aureus [22]) | MIC (Neisseria gonorrhoeae [23]) | further results |
| --- | --- | --- | --- | --- | --- | --- | --- | --- | --- | --- | --- | --- | --- | --- | --- | --- | --- | --- | --- | --- | --- |
| CO[C@H]1C[C@H]2C(C)(C)CCC[C@]2(C)c2ccc(O)c(C(C)C)c21 [NOOTKASTATIN 1] | 64 µg/mL (≈ 202 µM) | 64 µg/mL (≈ 202 µM) | 16 µg/mL (≈ 50.6 µM) | 4 µg/mL (≈ 12.6 µM) | > 64 µg/mL | 1.5 µg/mL (≈ 4.74 µM) | 64 µg/mL (≈ 202 µM) | 1.1 µg/mL (≈ 3.48 µM) | inactive | 0.98 µg/mL (≈ 3.1 µM) | inactive | 0.85 µg/mL (≈ 2.69 µM) | 2 µg/mL (≈ 6.32 µM) | 2.1 µg/mL (≈ 6.64 µM) | 2 µg/mL (≈ 6.32 µM) | inactive | inactive | 0.75 µg/mL (≈ 2.37 µM) | 8 µg/mL (≈ 25.3 µM) | 2 µg/mL (≈ 6.32 µM) | MIC (Micrococcus luteus [3]): > 64 µg/mL; MIC (Cryptococcus neoformans [4]): > 64 µg/mL; MIC (Enterococcus faecium): > 64 µg/mL; MIC (Enterococcus faecalis [5]): > 64 µg/mL; MIC (Neisseria gonorrhoeae [8]): > 64 µg/mL; MIC (Candida albicans [10]): > 64 µg/mL; MIC [11]: > 64 µg/mL; MIC (Enterobacter cloacae [12]): > 64 µg/mL; MBC (Micrococcus luteus [13]): 8 µg/mL (≈ 25.3 µM); MIC (Rhodococcus sp.): > 64 µg/mL; MIC (Cryptococcus neoformans [14]): > 64 µg/mL; MIC [15]: > 64 µg/mL; MIC (Streptococcus pyogenes): > 64 µg/mL; MIC (Streptococcus pneumoniae [17]): > 64 µg/mL; MIC (Streptococcus pneumoniae [19]): > 64 µg/mL; MIC (Staphylococcus aureus [20]): > 64 µg/mL; MIC (Escherichia coli [21]): > 64 µg/mL; MBC (Staphylococcus aureus [22]): 32 µg/mL (≈ 101 µM); MBC (Neisseria gonorrhoeae [23]): 4 µg/mL (≈ 12.6 µM); MIC (Staphylococcus aureus [24]): > 64 µg/mL |
| CC(C)O[C@@H]1C[C@H]2C(C)(C)CCC[C@]2(C)c2ccc(O)c(C(C)C)c2O1 [NOOTKASTATIN 2] | 64 µg/mL (≈ 178 µM) | 64 µg/mL (≈ 178 µM) | 32 µg/mL (≈ 88.8 µM) | 2 µg/mL (≈ 5.55 µM) | > 64 µg/mL | 5.8 µg/mL (≈ 16.1 µM) | 64 µg/mL (≈ 178 µM) | 2.2 µg/mL (≈ 6.1 µM) | inactive | 2.4 µg/mL (≈ 6.66 µM) | inactive | 2 µg/mL (≈ 5.55 µM) | 1 µg/mL (≈ 2.77 µM) | 1.8 µg/mL (≈ 4.99 µM) | 2.3 µg/mL (≈ 6.38 µM) | inactive | inactive | 2 µg/mL (≈ 5.55 µM) | 4 µg/mL (≈ 11.1 µM) | 2 µg/mL (≈ 5.55 µM) | MIC (Micrococcus luteus [3]): > 64 µg/mL; MIC (Cryptococcus neoformans [4]): > 64 µg/mL; MIC (Enterococcus faecium): > 64 µg/mL; MIC (Enterococcus faecalis [5]): > 64 µg/mL; MIC (Neisseria gonorrhoeae [8]): > 64 µg/mL; MIC (Candida albicans [10]): > 64 µg/mL; MIC [11]: > 64 µg/mL; MIC (Enterobacter cloacae [12]): > 64 µg/mL; MBC (Micrococcus luteus [13]): 16 µg/mL (≈ 44.4 µM); MIC (Rhodococcus sp.): > 64 µg/mL; MIC (Cryptococcus neoformans [14]): > 64 µg/mL; MIC [15]: > 64 µg/mL; MIC (Streptococcus pyogenes): > 64 µg/mL; MIC (Streptococcus pneumoniae [17]): > 64 µg/mL; MIC (Streptococcus pneumoniae [19]): > 64 µg/mL; MIC (Staphylococcus aureus [20]): > 64 µg/mL; MIC (Escherichia coli [21]): > 64 µg/mL; MBC (Staphylococcus aureus [22]): 8 µg/mL (≈ 22.2 µM); MBC (Neisseria gonorrhoeae [23]): 2 µg/mL (≈ 5.55 µM); MIC (Staphylococcus aureus [24]): > 64 µg/mL |
| CC(C)c1c(O)ccc2c1C=C[C@H]1C(C)(C)CCC[C@]21C |  | 32 µg/mL (≈ 113 µM) |  | 16 µg/mL (≈ 56.3 µM) |  | 3.7 µg/mL (≈ 13 µM) | 16 µg/mL (≈ 56.3 µM) | > 10 µg/mL | inactive | > 10 µg/mL | inactive | > 10 µg/mL | 4 µg/mL (≈ 14.1 µM) | > 10 µg/mL | > 10 µg/mL | inactive | inactive | > 10 µg/mL | 16 µg/mL (≈ 56.3 µM) | 8 µg/mL (≈ 28.1 µM) |  |
